Source: PubChem
Rows were chosen to be rich in hits. Some 3.1% of all compounds tested hit in one or more screens of this group.
LEDGF integ inh – blocks HIV-1 LEDGF/p75-dependent DNA integration. TR-FRET IN-LEDGF/p75 DNA integration, Eu/Cy5. inhibition, % at 3.7 µM. 370,000 compounds, 0.64% hits;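 active = inhibition above the screen-wide mean plus 3 SD, cut at about 13% in these data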;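 note: signal is the Cy5 over europium emission ratio at 671 and 618 nm; 0% = plate median of compound wells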
UHRF1 MBD2 ctr – UHRF1 methyl-DNA binding inhibition | Q96T88 | UHRF1 binding to methylated oligo, TR-FRET | inhibition, % at 4.4 µM | 370,000 compounds, 0.75% hits | AID 687016; in the data active = inhibition above about 21%;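 note: UHRF1 SRA domain binding a hemimethylated CpG hairpin DNA probe; 0% = median of test compound wells and 100% = reference inhibitor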
PRMT1 FP inh – inhibitors of human PRMT1; 370,000 compounds, 1.3% hits; Q99873; inhibition, % at 2.79 µM; recombinant PRMT1, activity-based probe fluorescence polarization;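 active = inhibition above about 21% made by adding two undisclosed values, limit read from the data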
MBD2 inh – inhibitors of human MBD2 binding to methylated oligonucleotide. inhibition, % at 4.4 µM. TR-FRET. AID 686964. 370,000 compounds, 0.31% hits; in the data active = inhibition above about 13%
RBBP9 inh – inhibitors of human serine hydrolase RBBP9. O75884. recombinant RBBP9, FP-Rh probe fluorescence polarization. inhibition, % at 7.94 µM. 220,000 compounds, 0.2% hits;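 active = inhibition above the campaign mean of all tested compounds plus 3 SD, cut at about 14% in these data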;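 note: plate controls were DMSO wells with RBBP9 for no effect and wells lacking RBBP9 protein for full effect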
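Test system: recombinant human RBBP9; Timing: 30 min then 45 min, 25 °C; Detection: fluorescence polarization; Control set: RBBP9 with DMSO as uninhibited control, no-protein wells as full inhibition; Compound dosing: one concentration, 7.94 µM nominal, 0.794% DMSO; Probe or stimulus: FP-Rh activity-based probe, 375 nM before mixing.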
ABHD5-PLIN5 inh – ABHD5-PLIN5 protein interaction inhibition | 360,000 compounds, 0.78% hits | inhibition, % at 4 µM | Split G. princeps luciferase complementation, luminescence, 4 h | AID 602281 | Q00G26+Q8WTS1;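 active = inhibition above the mean inhibition across every tested compound plus 3 SD, cut at about 22% in these data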;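 note: 0% = DMSO only wells and the 100% control is not disclosed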
Target sequence (Q00G26 whole entry, looked up): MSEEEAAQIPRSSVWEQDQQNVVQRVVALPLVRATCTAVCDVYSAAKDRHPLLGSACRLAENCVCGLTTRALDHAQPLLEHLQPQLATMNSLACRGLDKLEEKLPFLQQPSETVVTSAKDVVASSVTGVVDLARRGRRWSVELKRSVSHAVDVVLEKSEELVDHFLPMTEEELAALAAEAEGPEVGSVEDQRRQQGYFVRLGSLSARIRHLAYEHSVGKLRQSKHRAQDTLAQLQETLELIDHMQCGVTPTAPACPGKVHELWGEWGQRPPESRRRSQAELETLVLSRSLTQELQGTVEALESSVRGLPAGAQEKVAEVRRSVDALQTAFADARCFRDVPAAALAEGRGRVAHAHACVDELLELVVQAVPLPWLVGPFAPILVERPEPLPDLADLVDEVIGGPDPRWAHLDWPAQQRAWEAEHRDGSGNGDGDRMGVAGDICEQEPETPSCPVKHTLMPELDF
Target sequence (Q8WTS1 whole entry, looked up): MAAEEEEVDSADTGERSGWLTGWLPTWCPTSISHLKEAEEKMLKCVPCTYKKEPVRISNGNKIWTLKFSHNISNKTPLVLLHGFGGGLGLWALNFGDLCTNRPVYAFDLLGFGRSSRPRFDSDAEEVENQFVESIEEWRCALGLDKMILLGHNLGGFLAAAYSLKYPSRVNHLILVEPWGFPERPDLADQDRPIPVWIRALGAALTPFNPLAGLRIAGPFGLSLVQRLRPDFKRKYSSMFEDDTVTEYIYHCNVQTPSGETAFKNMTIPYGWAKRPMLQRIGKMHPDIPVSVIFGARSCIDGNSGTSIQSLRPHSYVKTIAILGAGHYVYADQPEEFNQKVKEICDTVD
An asterisk follows results filed as active; . = no result given; ! = not confirmed by another sample.

SMILES	LEDGF integ inh	UHRF1 MBD2 ctr	PRMT1 FP inh	MBD2 inh	RBBP9 inh	ABHD5-PLIN5 inh
CCc1cc(SC#N)cc(C)c1NC(=O)CCl	-13	2	31*	-1	-4	-23
Cc1c(Br)cc(C(=O)O)c(C)c1C	-1	-2	1	0	1	8
Cc1ccccc1S(=O)(=O)N(C)C[C@@H]1OCc2cn(nn2)CCCC(=O)N([C@@H](C)CO)C[C@H]1C	3	1	-1	-6	.	.
O=C1NC(=S)SC1=C1CCCC1	8	21*	24*	4	-16	-11
O=C(/C=C/c1ccco1)NC(=S)Nc1cccc([N+](=O)[O-])c1	11	2	20	-2	-9	23*
Cc1cc(O)cc(=O)n1-c1cccc(C(F)(F)F)c1	0	5	6	3	.	.
CC(=O)Nc1ccc(-n2c(C)ccc2C)cc1	-1	-1	1	-5	0	4
CCC(=O)Nc1nnc(S(=O)(=O)N2CCCCCC2)s1	5	0	-2	0	.	10
C=CCc1ccc(OCCN2CCc3ccccc3C2)c(OC)c1	-4	29*	2	5	-6	0
O=C(Cc1ccc(S(=O)(=O)N2CCOCC2)s1)Nc1cc(C(F)(F)F)cc(C(F)(F)F)c1	4	0	1	1	.	-9
O=C(O)c1c(C(=O)O)c(-c2ccc(Cl)c(Cl)c2)n2c1CSC2	1	9	30*	2	.	-4
CCN1CCN(CCNC(=O)c2ccc(/C=C3/Sc4ccccc4N(Cc4cccc(Cl)c4)C3=O)cc2)CC1	-3	9	-2	7	-14	22*
COc1cccc(CNC(=O)CN2CCCc3ccccc32)c1	-5	3	6	1	.	.
COc1ccc(Br)c(C=O)c1OS(=O)(=O)c1ccc(C)cc1	16*	-2	1	-1	.	7
Cc1ccc(N2C(=O)NC3(CCCCC3)C2=O)cc1	-4	23*	1	11	-9	-4
CN(c1cccc(NC(=O)c2ccc(C(C)(C)C)cc2)c1)S(C)(=O)=O	2	23*	3	3	-8	-9
NC(=S)N/N=C/c1ccc(-c2ccc([N+](=O)[O-])cc2)o1	-4	-2	21*	-6	8	-19
CCN(CC)S(=O)(=O)c1ccc(C(=O)NCc2n[nH]c(=S)n2-c2ccccc2OC)cc1	0	-1	0	-1	-7	-2
CCCS(=O)(=O)c1cn2cccc(N)c2c1S(=O)(=O)CCC	-1	-6	33*	-7	-2	14
O=C(NC1CCCC1)C(=O)N(Cc1cccnc1)C(C(=O)NCC1CCCO1)c1ccco1 (configuration not stated)	0	26*	0	7	-5	2
N#Cc1c(-c2ccco2)ccn(Cc2cccc(F)c2)c1=O	5	23*	-1	8	-2	2
Cc1ccc(/C=C/C(O)=C2/C(=O)N(C)C3(C)CC2c2ccccc2O3)cc1 (configuration not stated)	1	1	0	-5	4	22*
C=C(C)c1cccc(C(C)(C)NC(=O)N2CCCCC2CC)c1 (configuration not stated)	3	22*	2	7	1	6
CN(C)S(=O)(=O)c1ccc2nc(COCc3nc4ccc(S(=O)(=O)N(C)C)cc4[nH]3)[nH]c2c1	2	5	-5	-5	.	.
CCc1ccc(NC(=O)CSc2ccc(-c3ccco3)nn2)cc1	-1	16	2	1	2	8
SMILES	LEDGF integ inh	UHRF1 MBD2 ctr	PRMT1 FP inh	MBD2 inh	RBBP9 inh	ABHD5-PLIN5 inh
COc1ccc2cc3[n+](cc2c1OC)CCc1cc2c(cc1-3)OCO2	0	23*!	1	-15	-11	5
CN1CCCCC(NC(=O)c2c(F)cccc2F)C1=O (configuration not stated)	-1	3	5	1	.	.
CCOC(=O)N1CCN(C(=O)C[C@H]2C[C@@]3(C(=O)OC)C(=C[C@H](COCc4ccccc4)O[C@@H]3C)N(Cc3ccc4c(c3)OCO4)C2=O)CC1	1	-1	1	2	.	.
CCOC(=O)C1=C(COC(=O)C2(C)CC2(Cl)Cl)NC(=O)NC1c1ccccc1 (configuration not stated)	-1	29*	0	-7	0	-1
COc1ccc2ccccc2c1C=NNC(=O)CN1CCN(Cc2ccccc2)CC1	1	-2	4	-1	.	.
C=CCOC(=O)C1=C(C)NC(C)=C(C(=O)OCC=C)C1c1ccc(O)cc1	0	-2	2	0	.	3
O=C1C(NC(=O)N2c3ccccc3C=Cc3ccccc32)CCCCN1Cc1cccc(C(F)(F)F)c1 (configuration not stated)	3	1	0	-2	.	.
FC(F)Oc1ccc(-c2csc(NNC3=NCCCCC3)n2)cc1	7	-4	38*	-2	-3	-12
O=C1[C@@H](C2CCCCC2)[C@@H]2c3ccccc3C=NN2[C@@H]2c3ccccc3C=NN12	-6	1	-1	5	.	.
CS(=O)(=O)N1CCC[C@]2(CC[C@H](CCC#N)O2)C1	1	-1	-2	0	.	.
CCC(C#Cc1ccccc1)N(C)C(N)=NC(=O)/C=C/c1ccccc1 (configuration not stated)	7	-1	-7	1	.	.
Cc1nn(CC(=O)NC2C(=O)N3C(C(=O)O)=C(CSc4nnnn4C)CSC23)cc1Br (configuration not stated)	-7	3	22*	0	-5	11
Cc1c(Cl)cccc1NC(=O)CSc1nncn1-c1ccccn1	-6	4	24*	5	.	6
CCC(=O)/C=C1/Sc2ccc(OC)cc2N1CC	-4	1	9	2	-1	-8
C#CCOCCOCCOCCNc1nc(N2CCN(C(=O)CCCCCCCCCCNC(=O)[C@@H](CCSC)n3cc(CCO)nn3)CC2)nc(N2CCN(C(=O)CCCCCCCCCCNC(=O)[C@H]([C@@H](C)CC)n3cc(CCCCN=C(N)N)nn3)CC2)n1	.	.	.	.	.	57*
COC(=O)[C@]1(CNC(=O)NCCc2ccc(OC)c(OC)c2)CC(=O)N(C)[C@@H]1c1ccccc1	2	0	-1	-6	.	.
C[C@@H]1COc2cc(N3CCOCC3)ccc2S(=O)(=O)N1	7	14	-3	5	.	.
CCn1c(SC(C)C(=O)O)nc2sc3c(c2c1=O)CCC3 (configuration not stated)	11	28*	9	10	1	-10
COc1cc(CC2COC(c3ccc(O)c(OC)c3)C2COC(C)=O)ccc1O (configuration not stated)	14*	14	0	12	.	1
COC(=O)c1c(C(=O)OC)c(-c2ccc(Cl)c(Cl)c2)n2c1CCC2	.	.	.	.	-4	-1
Cc1ccc(OC(=O)COc2ccccc2C)c(-n2nc3ccccc3n2)c1	-6	-3	24*	3	-4	-8
O=C(CCNc1cccc(F)c1)c1cc2ccccc2o1	-2	0	16	0	-4	-2
